# Experimental data gathered from unrelated publications.
# CDK4: Cyclin-dependent kinase 4 (CDK4, Homo sapiens, UniProt P11802)
# REN: Renin (REN, Homo sapiens, UniProt P00797)
Compound,target,read-out,action,method,tested at,inhibition [%]
CC(C)C[C@H](NC(=O)[C@H](Cc1ccccc1)NC(=O)c1cnccn1)B(O)O,"GZMA (Homo sapiens, UniProt P12544)",enzyme activity,inhibitor,,33 µM,72.4
Cn1cc(-c2cc(F)cc(N3CCn4c(cc5c4CCCC5)C3=O)c2CO)cc(Nc2ccc(N3CCN(C4COC4)CC3)cn2)c1=O,"Serine/threonine-protein kinase MRCK beta (CDC42BPB, Homo sapiens, UniProt Q9Y5S2)",enzyme activity,inhibitor,,0.1 µM,2
Clc1ccc2c(C3CCN(CCc4c[nH]c5ccccc45)CC3)c[nH]c2c1,"Amine oxidase [flavin-containing] A (Maoa, Rattus norvegicus, UniProt P21396)",ligand displacement,,radioligand,10 µM,15
CCOC(=O)[C@H]1Cc2c(cc([N+](=O)[O-])cc2[N+](=O)[O-])[C@@H](O)[C@@]12C(=O)Nc1cccc(Br)c12,CDK4,cell-free assay,inhibitor,TR-FRET,1 µM,45.6
C#Cc1n[nH]c2c(-c3cn([C@@H](C)c4ccccc4)c(=O)[nH]c3=O)cc(F)cc12,"Fibroblast growth factor receptor 3 (FGFR3, Homo sapiens, UniProt P22607)",enzyme activity,inhibitor,,0.1 µM,-2.7
CCOC(=O)[C@H]1Cc2c(cc([N+](=O)[O-])cc2[N+](=O)[O-])[C@@H](O)[C@@]12C(=O)Nc1ccc(F)cc12,CDK4,cell-free assay,inhibitor,TR-FRET,1 µM,53.9
CCOC(=O)c1ccc(OC(=O)CCCCCNC(=N)N)cc1,REN,enzyme activity,inhibitor,,10 µM,0
COc1cc(Nc2ncc(F)c(Nc3ccc4c(n3)NC(=O)C(C)(C)O4)n2)cc(OC)c1OC,"Cyclin-G-associated kinase (GAK, Homo sapiens, UniProt O14976)",binding,,,10 µM,95
COCCCOc1cc(C[C@@H](C[C@H](N)[C@@H](O)C[C@H](C(=O)NCC(C)(C)C(N)=O)C(C)C)C(C)C)ccc1OC,REN,enzyme activity,inhibitor,,1 nM,11
CCOC(=O)[C@H]1Cc2c(cc([N+](=O)[O-])cc2[N+](=O)[O-])[C@@H](O)[C@@]12C(=O)Nc1ccc(C)cc12,CDK4,cell-free assay,inhibitor,TR-FRET,1 µM,67.8
c1ccc(C(NCCNC(c2ccccc2)c2ccccc2)c2ccccc2)cc1,REN,enzyme activity,inhibitor,,10 µM,30
CCOC(=O)[C@H]1Cc2c(cc([N+](=O)[O-])cc2[N+](=O)[O-])[C@H](O)[C@]12C(=O)Nc1ccc(Cl)cc12,CDK4,cell-free assay,inhibitor,TR-FRET,1 µM,45.2
C#Cc1n[nH]c2c(-c3cn(C(C)c4ccccn4)c(=O)[nH]c3=O)cc(F)cc12 (stereo not shown),"Ephrin type-A receptor 5 (EPHA5, Homo sapiens, UniProt P54756)",enzyme activity,inhibitor,,1 µM,4
